Data taken from ChEMBL document CHEMBL1138115, “The synthesis and aqueous superoxide anion scavenging of water-dispersible lutein esters” (2006).
Counter-ions that a name gives are not always drawn.

Legend:
Format in all cases: functional
Conditions in all cases: Homo sapiens
PMNL [1] = assay: Inhibition of Superoxide radical scavenging activity in water at 1.0 mM in PMA-stimulated PMN
Outline: (§1)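 Human PMNs were isolated by Percoll gradient (density 1.080 g/mL) from fresh venous blood of a single volunteer and suspended in PAG-CM buffer (PIPES pH 7.4, HSA, glucose, 1 mM CaCl2/MgCl2). 1 × 10⁶ cells were preincubated 5 min with compound in water or 40% EtOH, then stimulated with PMA (1 ng/mL). Superoxide was spin-trapped with DEPMPO (10 mM) and read by X-band EPR. Results are mean % signal inhibition, N=3 per formulation except one N=1.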

PMNL [2] = assay: Inhibition of Superoxide radical scavenging activity in water at 3.0 mM in PMA-stimulated PMN; outline: as §1
PMNL [3] = assay: Inhibition of Superoxide radical scavenging activity in water at 0.1 mM in PMA-stimulated PMN; outline: as §1
PMNL [4] = assay: Inhibition of Superoxide radical scavenging activity in water at 5.0 mM in PMA-stimulated PMN; outline: as §1
PMNL [5] = assay: Inhibition of Superoxide radical scavenging activity in 40% EtOH at 0.1 mM in PMA-stimulated PMN; outline: as §1

Molecule `CC1=CC(OP(=O)(O)O)CC(C)(C)C1/C=C/C(C)=C/C=C/C(C)=C/C=C/C=C(C)/C=C/C=C(C)/C=C/C1=C(C)CC(OP(=O)(O)O)CC1(C)C` (stereo not given) [LUTEIN DIPHOSPHATE SODIUM SALT] has an inhibition at 1000 µM (PMNL [1]) of 9.3%, an inhibition at 3000 µM (PMNL [2]) of 72.3% and an inhibition at 100 µM (PMNL [3]) of 0%. It also gave an inhibition at 5000 µM (PMNL [4]) of 91% and an inhibition at 100 µM (PMNL [5]) of 18%.

`CC1=CC(OC(=O)CCC(=O)O)CC(C)(C)C1/C=C/C(C)=C/C=C/C(C)=C/C=C/C=C(C)/C=C/C=C(C)/C=C/C1=C(C)CC(OC(=O)CCC(=O)O)CC1(C)C` (stereo not given) [LUTEIN DISUCCINATE SODIUM SALT] was tested, and the inhibition at 1000 µM (PMNL [1]) was 13%, the inhibition at 3000 µM (PMNL [2]) was 61.7% and the inhibition at 100 µM (PMNL [3]) was 0%. For the same molecule, the inhibition at 5000 µM (PMNL [4]) was 74.7% and the inhibition at 100 µM (PMNL [5]) was 5%.
